Data from ChEMBL document CHEMBL1122917, “Vinblastin-23-oyl amino acid derivatives: chemistry, physicochemical data, toxicity, and antitumor activities against P388 and L1210 leukemias” (J Med Chem, 1985).

Experiments:
Format in all cases: functional
[1] = system: Mus musculus; assay: Percent increase in life span of DBA2 mice after inoculation with L1210 leukemia intravenously at a dose of 40 mg/kg per day; conditions: route intravenous
[2] = system: Mus musculus; assay: Number of survivors of DBA2 mice on 30th day after inoculation with L1210 leukemia cell line intravenously at a dose of 40 mg/kg/day; 0/10; conditions: route intravenous
[3] = system: Mus musculus; assay: Number of survivors on 60th day at dose 20 mg/kg/day in 10 mice implanted with P388 leukemia cell line; 0/10
[4] = system: Mus musculus; assay: Number of survivors on 60th day at dose 40 mg/kg/day in 10 mice implanted with P388 leukemia cell line; 0/10
[5] = system: Mus musculus; assay: Number of survivors of DBA2 mice on 30th day after inoculation with L1210 leukemia cell line intravenously at a dose of 45 mg/kg/day; 0/10; conditions: route intravenous
[6] = system: Mus musculus; assay: Percent increase in life span at dose 50 mg/kg/day in 10 mice implanted with P388 leukemia cell line
In short: (§1)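 Female DBA2 mice inoculated iv on day 0 with 10^4 P388 cells; single iv treatment on day 1 with drug as sulfate salt in physiological saline. Survival followed; %ILS from all deaths and survivors as (T/C × 100) − 100, maximal MST 30 days; survivors counted on days 30 and 60. Most experiments confirmed three times.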

[7] = system: Mus musculus; assay: Percent increase in life span at dose 30 mg/kg/day in 10 mice implanted with P388 leukemia cell line; in short: as §1
[8] = system: Mus musculus; assay: Percent increase in life span of DBA2 mice after inoculation with L1210 leukemia intravenously at a dose of 45 mg/kg per day; conditions: route intravenous
In short: (§2)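 Female DBA2 mice inoculated iv on day 0 with 10^4 L1210 cells; drugs given iv as sulfate salts in physiological saline, mostly once on day 1. %ILS from all deaths and survivors as (T/C × 100) − 100; survivors scored on days 30 and 60.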

[9] = system: Mus musculus; assay: Number of survivors on 30th day at dose 50 mg/kg/day in 9 mice implanted with P388 leukemia cell line; 0/9
[10] = system: Mus musculus; assay: Number of survivors on 60th day at dose 45 mg/kg/day in 10 mice implanted with P388 leukemia cell line; 0/10
[11] = system: Mus musculus; assay: Number of survivors of DBA2 mice on 60th day after inoculation with L1210 leukemia cell line intravenously at a dose of 40 mg/kg/day; 0/10; conditions: route intravenous
[12] = system: Mus musculus; assay: Number of survivors on 30th day at dose 40 mg/kg/day in 10 mice implanted with P388 leukemia cell line; 0/10
[13] = system: Mus musculus; assay: Percent increase in life span at dose 40 mg/kg/day in 10 mice implanted with P388 leukemia cell line; in short: as §1
[14] = system: Mus musculus; assay: Number of survivors on 30th day at dose 45 mg/kg/day in 10 mice implanted with P388 leukemia cell line; 2/10
[15] = system: Mus musculus; assay: Percent increase in life span at dose 20 mg/kg/day in 10 mice implanted with P388 leukemia cell line; in short: as §1
[16] = system: Mus musculus; assay: Number of survivors on 60th day at dose 50 mg/kg/day in 9 mice implanted with P388 leukemia cell line; 0/9
[17] = system: Mus musculus; assay: Number of survivors on 30th day at dose 20 mg/kg/day in 10 mice implanted with P388 leukemia cell line; 0/10
[18] = system: Mus musculus; assay: Number of survivors of DBA2 mice on 60th day after inoculation with L1210 leukemia cell line intravenously at a dose of 45 mg/kg/day; 0/10; conditions: route intravenous
[19] = system: Mus musculus; assay: Number of survivors on 30th day at dose 30 mg/kg/day in 10 mice implanted with P388 leukemia cell line; 1/10
[20] = system: Mus musculus; assay: Percent increase in life span at dose 45 mg/kg/day in 10 mice implanted with P388 leukemia cell line
[21] = system: Mus musculus; assay: Number of survivors on 60th day at dose 30 mg/kg/day in 10 mice implanted with P388 leukemia cell line; 0/10
[22] = system: Mus musculus; assay: Number of survivors on 60th day at dose 3 mg/kg/day in 10 mice implanted with P388 leukemia cell line
[23] = system: Mus musculus; assay: Percent increase in life span at dose 8 mg/kg/day in 10 mice implanted with P388 leukemia cell line; in short: as §1
[24] = system: Mus musculus; assay: Percent increase in life span at dose 6 mg/kg/day in 10 mice implanted with P388 leukemia cell line; in short: as §1
[25] = system: Mus musculus; assay: Number of survivors on 60th day at dose 5 mg/kg/day in 10 mice implanted with P388 leukemia cell line
[26] = system: Mus musculus; assay: Number of survivors on 30th day at dose 5 mg/kg/day in 10 mice implanted with P388 leukemia cell line
[27] = system: Mus musculus; assay: Number of survivors of DBA2 mice on 60th day after inoculation with L1210 leukemia cell line intravenously at a dose of 7 mg/kg/day; 0/10; conditions: route intravenous
[28] = system: Mus musculus; assay: Number of survivors of DBA2 mice on 30th day after inoculation with L1210 leukemia cell line intravenously at a dose of 7 mg/kg/day; 0/10; conditions: route intravenous
[29] = system: Mus musculus; assay: Percent increase in life span at dose 3 mg/kg/day in 10 mice implanted with P388 leukemia cell line; in short: as §1
[30] = system: Mus musculus; assay: Number of survivors on 30th day at dose 6 mg/kg/day in 10 mice implanted with P388 leukemia cell line
[31] = system: Mus musculus; assay: Percent increase in life span at dose 9 mg/kg/day in 10 mice implanted with P388 leukemia cell line; in short: as §1
[32] = system: Mus musculus; assay: Percent increase in life span at dose 5 mg/kg/day in 10 mice implanted with P388 leukemia cell line; in short: as §1
[33] = system: Mus musculus; assay: Number of survivors on 30th day at dose 9 mg/kg/day in 10 mice implanted with P388 leukemia cell line
[34] = system: Mus musculus; assay: Number of survivors on 60th day at dose 9 mg/kg/day in 10 mice implanted with P388 leukemia cell line
[35] = system: Mus musculus; assay: Number of survivors on 30th day at dose 8 mg/kg/day in 10 mice implanted with P388 leukemia cell line
[36] = system: Mus musculus; assay: Number of survivors on 30th day at dose 3 mg/kg/day in 10 mice implanted with P388 leukemia cell line; 0/10
[37] = system: Mus musculus; assay: Percent increase in life span at dose 7 mg/kg/day in 10 mice implanted with P388 leukemia cell line; in short: as §1
[38] = system: Mus musculus; assay: Percent increase in life span of DBA2 mice after inoculation with L1210 leukemia intravenously at a dose of 7 mg/kg per day; conditions: route intravenous; in short: as §2
[39] = system: Mus musculus; assay: Number of survivors of DBA2 mice on 60th day after inoculation with L1210 leukemia cell line intravenously at a dose of 6 mg/kg/day; 0/10; conditions: route intravenous
[40] = system: Mus musculus; assay: Number of survivors on 60th day at dose 6 mg/kg/day in 10 mice implanted with P388 leukemia cell line
[41] = system: Mus musculus; assay: Percent increase in life span of DBA2 mice after inoculation with L1210 leukemia intravenously at a dose of 6 mg/kg per day; conditions: route intravenous; in short: as §2
[42] = system: Mus musculus; assay: Number of survivors on 30th day at dose 7 mg/kg/day in 10 mice implanted with P388 leukemia cell line
[43] = system: Mus musculus; assay: Number of survivors on 60th day at dose 7 mg/kg/day in 10 mice implanted with P388 leukemia cell line; in short: as §1
[44] = system: Mus musculus; assay: Number of survivors on 60th day at dose 8 mg/kg/day in 10 mice implanted with P388 leukemia cell line; in short: as §1
[45] = system: Mus musculus; assay: Number of survivors of DBA2 mice on 30th day after inoculation with L1210 leukemia cell line intravenously at a dose of 6 mg/kg/day; 0/10; conditions: route intravenous

## CCOC(=O)[C@@H](Cc1c[nH]c2ccccc12)NC(=O)[C@@]1(O)[C@H](O)[C@]2(CC)C=CCN3CC[C@@]4(c5cc([C@@]6(C(=O)OC)C[C@H]7C[N@](CCc8c6[nH]c6ccccc86)C[C@](O)(CC)C7)c(OC)cc5N(C)[C@@]14C)[C@@H]32
[1]
  ILS at 40 mg/kg/day: 21.8%
[2]
  Survivors: 0
[3]
  Survivors: 0
[4]
  Survivors: 0
[5]
  Survivors: 0
[6]
  ILS at 50 mg/kg/day: 59%
[7]
  ILS at 30 mg/kg/day: 41.4%
[8]
  ILS at 45 mg/kg/day: 34.6%
[9]
  Survivors: 0
[10]
  Survivors: 0
[11]
  Survivors: 0
[12]
  Survivors: 0
[13]
  ILS at 40 mg/kg/day: 53.8%
[14]
  Survivors: 2
[15]
  ILS at 20 mg/kg/day: 18.7%
[16]
  Survivors: 0
[17]
  Survivors: 0
[18]
  Survivors: 0
[19]
  Survivors: 1
[20]
  ILS at 45 mg/kg/day: 85%
[21]
  Survivors: 0

## CC[C@H](C)[C@H](NC(=O)[C@@]1(O)[C@H](O)[C@]2(CC)C=CCN3CC[C@@]4(c5cc([C@@]6(C(=O)OC)C[C@H]7C[N@](CCc8c6[nH]c6ccccc86)C[C@](O)(CC)C7)c(OC)cc5N(C)[C@@]14C)[C@@H]32)C(=O)OC
[22]
  Survivors: 0
[23]
  ILS at 8 mg/kg/day: 149%
[24]
  ILS at 6 mg/kg/day: 118%
[25]
  Survivors: 1
[26]
  Survivors: 3
[27]
  Survivors: 0
[28]
  Survivors: 0
[29]
  ILS at 3 mg/kg/day: 41.3%
[30]
  Survivors: 3
[31]
  ILS at 9 mg/kg/day: 48.3%
[32]
  ILS at 5 mg/kg/day: 66.5%
[33]
  Survivors: 4
[34]
  Survivors: 4
[35]
  Survivors: 3
[36]
  Survivors: 0
[37]
  ILS at 7 mg/kg/day: 164%
[38]
  ILS at 7 mg/kg/day: 64%
[39]
  Survivors: 0
[40]
  Survivors: 0
[41]
  ILS at 6 mg/kg/day: 65.7%
[42]
  Survivors: 5
[43]
  Survivors: 2
[44]
  Survivors: 3
[45]
  Survivors: 0
